How the values were obtained:
K-562 = assay: NCI one-dose screen: K-562; assay type: cell-based; settings: Homo sapiens, K562, read-out: Growth inhibition percentage (GI %)
Procedure, shortened: (§1)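 Cells grown in RPMI 1640 with 5% FBS and 2 mM L-glutamine, seeded at 5000–40,000 cells/well, preincubated 24 h at 37 °C and 5% CO2. Time-zero plates were TCA-fixed. Test compound (DMSO stock diluted in gentamicin medium) was added at a final 10^-5 M for 48 h. Cells were TCA-fixed (80% for suspension lines), SRB-stained and read at 515 nm. GI% = 100 − % growth versus untreated control.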

MOLT-4 = assay: NCI one-dose screen: MOLT-4; assay type: cell-based; settings: Homo sapiens, MOLT-4, read-out: Growth inhibition percentage (GI %)
Procedure, shortened: as §1

SR = assay: NCI one-dose screen: SR; assay type: cell-based; settings: Homo sapiens, read-out: Growth inhibition percentage (GI %)
Procedure, shortened: (§2)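 Human tumour lines grown in RPMI 1640 with 5% FBS and 2 mM L-glutamine, seeded at 5000–40,000 cells/well, 24 h at 37 °C, 5% CO2. Time-zero plates TCA-fixed. Test compound (DMSO stock at 400× final) added to a final 10 µM, 48 h at 37 °C. Cells fixed with cold TCA (50% adherent, 80% suspension) and stained with sulforhodamine B; absorbance read at 515 nm. GI% = 100 − % growth relative to untreated control.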

EKVX = assay: NCI one-dose screen: EKVX; assay type: cell-based; settings: Homo sapiens, read-out: Growth inhibition percentage (GI %)
Procedure, shortened: as §1

NCI-H460 = assay: NCI one-dose screen: NCI-H460; assay type: cell-based; settings: Homo sapiens, NCI-H460, read-out: Growth inhibition percentage (GI %)
Procedure, shortened: as §1

HCC-2998 = assay: NCI one-dose screen: HCC-2998; assay type: cell-based; settings: Homo sapiens, HCC 2998, read-out: Growth inhibition percentage (GI %)
Procedure, shortened: as §1

HCT-116 = assay: NCI one-dose screen: HCT-116; assay type: cell-based; settings: Homo sapiens, HCT-116, read-out: Growth inhibition percentage (GI %), HCT-116, colon cancer; single dose 10 μM
Procedure, shortened: as §1

SF-539 = assay: NCI one-dose screen: SF-539; assay type: cell-based; settings: Homo sapiens, SF-539, read-out: Growth inhibition percentage (GI %)
Procedure, shortened: as §1

SNB-19 = assay: NCI one-dose screen: SNB-19; assay type: cell-based; settings: Homo sapiens, SNB-19, read-out: Growth inhibition percentage (GI %)
Procedure, shortened: as §1

SK-MEL-2 = assay: NCI one-dose screen: SK-MEL-2; assay type: cell-based; settings: Homo sapiens, SK-MEL-2, read-out: Growth inhibition percentage (GI %)
Procedure, shortened: as §1

OVCAR-3 = assay: NCI one-dose screen: OVCAR-3; assay type: cell-based; settings: Homo sapiens, OVCAR-3, read-out: Growth inhibition percentage (GI %)
Procedure, shortened: as §1

786-0 = assay: NCI one-dose screen: 786-0; assay type: cell-based; settings: Homo sapiens, 786-0, read-out: Growth inhibition percentage (GI %)
Procedure, shortened: as §1

RXF 393 = assay: NCI one-dose screen: RXF 393; assay type: cell-based; settings: Homo sapiens, RXF 393, read-out: Growth inhibition percentage (GI %)
Procedure, shortened: as §1

MCF7 = assay: NCI one-dose screen: MCF7; assay type: cell-based; settings: Homo sapiens, MCF7, read-out: Growth inhibition percentage (GI %)
Procedure, shortened: as §1

MDA-MB-231 = assay: NCI one-dose screen: MDA-MB-231; assay type: cell-based; settings: Homo sapiens, MDA-MB-231, read-out: Growth inhibition percentage (GI %)
Procedure, shortened: as §1

NCI 58 human cell lines = assay: NCI one-dose screen: whole panel summary; assay type: cell-based
Procedure, shortened: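 NCI 58-line single-dose screen in nine subpanels. Cells were exposed for 48 h at 37 °C to a final 10 µM test compound. Growth was measured by sulforhodamine B staining against time-zero and untreated-control plates. For each compound, percent growth relative to untreated cells was averaged across the panel as mean % growth. GI% per line = 100 − % growth.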

[1] = system: newly formed blood capillaries of HET-CAM; assay: HET-CAM angiogenesis study; assay type: in vivo, hen
Procedure, shortened: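 Fertilized hen eggs were incubated 9 days at 37 °C with rotation, in groups of three. Test compound at 40 μM in 40 μL of 40% DMSO in saline was dropped onto a 5 mm filter-paper disc on the CAM. Control got 40 μL vehicle. On day 11 each egg was angiographed. Newly formed small vessels within a 100 mm2 circle were counted by image analysis. One-way ANOVA with Dunnett's test.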

VEGFR2 = settings: cited from earlier work
chick embryos / HET-CAM = assay: HET-CAM mortality and toxicity; assay type: in vivo, hen; settings: 40 μM, 40 μL in 40% DMSO in sterile saline, applied 9th day, examined 11th day
Procedure, shortened: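 Hen eggs were incubated at 37 °C with 2-hourly rotation and candled on day 5; dead eggs were excluded. A window was opened and taped. On day 9, 40 μL of test compound (40 or 100 μM, in 40% or 100% DMSO in saline) went onto a 5 mm filter disc at a low-vessel-density CAM area, 3 eggs/concentration. Embryo toxicity and mortality were assessed by candling on day 11.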

A549/ATCC = assay: NCI one-dose screen: A549/ATCC; assay type: cell-based; settings: Homo sapiens, A549, read-out: Growth inhibition percentage (GI %)
Procedure, shortened: as §1

TK-10 = assay: NCI one-dose screen: TK-10; assay type: cell-based; settings: Homo sapiens, TK-10, read-out: Growth inhibition percentage (GI %)
Procedure, shortened: as §2

PC-3 = assay: NCI one-dose screen: PC-3; assay type: cell-based; settings: Homo sapiens, PC-3, read-out: Growth inhibition percentage (GI %)
Procedure, shortened: as §1

T-47D = assay: NCI one-dose screen: T-47D; assay type: cell-based; settings: Homo sapiens, T47D, read-out: Growth inhibition percentage (GI %)
Procedure, shortened: as §2

multiple tyrosine kinase = settings: target not named at the place (multiple tyrosine kinase; context VEGFR2) ref 14; cited from earlier work
c-Met kinase = settings: read-out: IC50 c-Met; cited from earlier work
[2] = 40 μM, versus 40% DMSO negative control

O=C1Nc2ccccc2C1=NNc1nnc2n1N=C(c1ccccc1)CS2 [6a, 3-(2-(6-Phenyl-7H-[1,2,4]triazolo[3,4-b][1,3,4]thiadiazin-3-yl)hydrazineylidene)indolin-2-one]
inhibition at 10 µM (K-562): 23% | inhibition at 10 µM (MOLT-4): 13% | inhibition at 10 µM (SR): 23% | inhibition at 10 µM (EKVX): 13% | inhibition at 10 µM (NCI-H460): 17% | inhibition at 10 µM (HCC-2998): 19% | inhibition at 10 µM (HCT-116): 14% | inhibition at 10 µM (SF-539): 18% | inhibition at 10 µM (SNB-19): 17% | inhibition at 10 µM (SK-MEL-2): 13% | inhibition at 10 µM (OVCAR-3): 12% | inhibition at 10 µM (786-0): 19% | inhibition at 10 µM (RXF 393): 18% | inhibition at 10 µM (MCF7): 29% | inhibition at 10 µM (MDA-MB-231): 12% | GI (range over the susceptible cell lines listed in the sentence) (NCI 58 human cell lines; single dose 10 μM, cell lines as listed in the sentence): 35–57% | increase in the number of newly formed blood capillaries [1, 2]: 33%

Cc1[nH]c(/C=C2\C(=O)Nc3ccc(F)cc32)c(C)c1C(=O)NC[C@H](O)CN1CCOCC1 [SU14813]
IC50 (VEGFR2; read-out: IC50 VEGFR2): 40 nM

Cc1ccc(C2=Nn3c(NN=C4C(=O)Nc5ccccc54)nnc3SC2)cc1 [6c, 3-(2-(6-(p-Tolyl)-7H-[1,2,4]triazolo[3,4-b][1,3,4]thiadiazin-3-yl)hydrazineylidene)-indolin-2-one]
toxicity / mortality against HET-CAM and the chick embryos (chick embryos / HET-CAM): toxic

Cc1[nH]c(/C=C2\C(=O)Nc3ccccc32)c(C)c1CCC(=O)O [Orantinib]
Ki (VEGFR2; read-out: Ki VEGFR2): 9 nM

COc1ccc(C2=Nn3c(NN=C4C(=O)N(C)c5ccc(Cl)cc54)nnc3SC2)cc1 [6u, 5-Chloro-3-(2-(6-(4-methoxyphenyl)-7H-[1,2,4]triazolo[3,4-b][1,3,4]thiadiazin-3-yl)hydrazineylidene)-1-methylindolin-2-one]
toxicity / mortality against HET-CAM and the chick embryos (chick embryos / HET-CAM): toxic

COc1ccc(C2=Nn3c(NN=C4C(=O)Nc5ccc(Cl)cc54)nnc3SC2)cc1 [6l, 5-Chloro-3-(2-(6-(4-methoxyphenyl)-7H-[1,2,4]triazolo[3,4-b][1,3,4]thiadiazin-3-yl)hydrazineylidene)indolin-2-one]
inhibition at 10 µM (K-562): 15% | inhibition at 10 µM (SR): 23% | inhibition at 10 µM (A549/ATCC): 23% | sensitive cell lines no. (NCI 58 human cell lines; number of cell lines of the panel with GI % shown (higher than 10%), 10 μM): 6

COc1ccc(C2=Nn3c(NN=C4C(=O)N(Cc5ccccc5)c5ccccc54)nnc3SC2)cc1 [6x, 1-Benzyl-3-(2-(6-(4-methoxyphenyl)-7H-[1,2,4]triazolo[3,4-b][1,3,4]thiadiazin-3-yl)hydrazineylidene)indolin-2-one]
change in the number of blood vessels (in words) [1, 2]: significant decrease

COc1ccc(C2=Nn3c(N/N=C4\C(=O)Nc5ccc(F)cc54)nnc3SC2)cc1 [6j, 5-Fluoro-3-(2-(6-(4-methoxyphenyl)-7H-[1,2,4]triazolo[3,4-b][1,3,4]thiadiazin-3-yl) hydrazineylidene)indolin-2-one]
toxicity / mortality against HET-CAM and the chick embryos (chick embryos / HET-CAM): toxic

COc1ccc(C2=Nn3c(NN=C4C(=O)Nc5ccc(OC)cc54)nnc3SC2)cc1 [6n, 5-Methoxy-3-(2-(6-(4-methoxyphenyl)-7H-[1,2,4]triazolo[3,4-b][1,3,4]thiadiazin-3-yl)hydrazineylidene)indolin-2-one]
inhibition at 10 µM (K-562): 19% | inhibition at 10 µM (MOLT-4): 12% | inhibition at 10 µM (A549/ATCC): 29% | inhibition at 10 µM (TK-10): 17% | inhibition at 10 µM (PC-3): 10% | inhibition at 10 µM (T-47D): 15% | change in the number of blood vessels (in words) [1, 2]: significant decrease | reduction in the number of newly formed blood capillaries (angiogenesis) ([1]; 40 μM, versus 40% DMSO negative control, 11th day): 27%

CCCN1C(=O)C(=NNc2nnc3n2N=C(c2ccc(OC)cc2)CS3)c2cc(Cl)ccc21 [6w, 5-Chloro-3-(2-(6-(4-methoxyphenyl)-7H-[1,2,4]triazolo[3,4-b][1,3,4]thiadiazin-3-yl)hydrazineylidene)-1-propylindolin-2-one]
toxicity / mortality against HET-CAM and the chick embryos (chick embryos / HET-CAM): toxic

CCN(CC)CCNC(=O)c1c(C)[nH]c(/C=C2\C(=O)Nc3ccc(F)cc32)c1C [sunitinib]
Ki (multiple tyrosine kinase): 9 nM

C[C@@H]1C[C@H]2[C@@H]3CCC4=CC(=O)C=C[C@]4(C)[C@@]3(F)[C@@H](O)C[C@]2(C)[C@@]1(O)C(=O)CO [DEXA, dexamethasone, reference compound]
reduction in the number of newly formed blood capillaries ([1]; DEXA 0.02 μg, positive control, versus 40% DMSO, P < 0.001): 54%

Cc1[nH]c(/C=C2\C(=O)Nc3ccc(S(=O)(=O)N(C)c4cccc(Cl)c4)cc32)c(C)c1C(=O)N1CCN(C)CC1 [SU11274]
IC50 (c-Met kinase): 12 nM

From PMC7408256 (ACS Omega, 2020)
